{"data": "Measurements gathered from unrelated publications", "organism": "Bacillus subtilis", "observed": "microbial growth", "note": "Compare with care: the assays were run in different laboratories."}
{"Structure (SMILES)": "CN[C@H](CC(C)C)C(=O)N[C@H]1C(=O)N[C@@H](CC(N)=O)C(=O)N[C@H]2C(=O)N[C@H]3C(=O)N[C@H](C(=O)N[C@H](C(=O)O)c4cc(O)cc(O)c4-c4cc3ccc4O)[C@H](O)c3ccc(c(Cl)c3)Oc3cc2cc(c3O[C@@H]2O[C@H](CO)[C@@H](O)[C@H](O)[C@H]2O[C@H]2C[C@](C)(N)[C@H](O)[C@H](C)O2)Oc2ccc(cc2Cl)[C@H]1O", "test": "broth dilution", "system": "ATCC6633", "MIC": "0.24 mg/L"}
{"Structure (SMILES)": "CCCCCCCC[P+](/C=C(/c1ccccc1)c1cc(Cl)ccc1O)(CCCCCCCC)CCCCCCCC", "setting": "21 h", "MIC": "> 80 µM"}
{"Structure (SMILES)": "O=C(O)c1ccc(-n2cc(/C=N/Nc3cc(F)ccc3F)c(-c3ccc(F)cc3)n2)cc1", "system": "ATCC6623", "MIC": "12.5 mg/L"}
{"Structure (SMILES)": "C/C=C(\\C)c1cc(O)c(C)c(OC(=O)c2c(C)c(Cl)c(O)c(Cl)c2O)c1", "test": "broth dilution", "system": "BS01", "MIC": "2 mg/L"}
{"Structure (SMILES)": "O=C(O)c1ccc(-n2cc(/C=N/Nc3ccc(F)cc3)c(-c3ccc(F)cc3)n2)cc1", "system": "ATCC6623", "MIC": "25 mg/L"}
{"Structure (SMILES)": "CC(=O)NCN1N=C(C)C(=NNn2c(-c3ccccc3)nc3ccccc3c2=O)C1=O", "test": "broth dilution", "setting": "24 h", "MIC": "59.9 µM"}
{"Structure (SMILES)": "C[n+]1ccc(/C=C2\\Sc3ccccc3N2CCCN2CCCCC2)c2ccccc21.[I-]", "test": "broth dilution", "system": "168", "MIC": "16 mg/L"}
{"Structure (SMILES)": "CN(/N=C/c1cn(-c2ccc(C(=O)O)cc2)nc1-c1cccc(F)c1)c1ccccc1", "system": "ATCC6623", "MIC": "12.5 mg/L"}
{"Structure (SMILES)": "O=C(O)c1cc(O)c(O)c(OC(=O)c2cc(O)c(O)c(O)c2)c1", "test": "broth dilution", "system": "ATCC6633", "MIC": "> 200 µM"}
{"Structure (SMILES)": "O=C1NC(=S)S/C1=C\\c1c2ccccc2c(-c2ccc(N(c3ccccc3)c3ccccc3)cc2)c2ccccc12", "test": "broth dilution", "system": "ATCC6633", "MIC": "> 1000 mg/L"}
{"Structure (SMILES)": "CCC[P+](/C=C(/c1ccccc1)c1cc(Cl)ccc1O)(CCC)CCC", "setting": "21 h", "MIC": "> 40 µM"}
{"Structure (SMILES)": "CC1(C)S[C@@H]2[C@H](NC(=O)[C@H](N)c3ccccc3)C(=O)N2[C@H]1C(=O)O", "test": "broth dilution", "system": "168", "MIC": "32 mg/L"}
{"Structure (SMILES)": "Cc1ccccc1NCc1ccc(Oc2ccccn2)cc1", "MIC": "1.8 mg/L"}
{"Structure (SMILES)": "O=C(O)c1cn(C2CC2)c2cc(N3CCNCC3)c(F)cc2c1=O", "test": "broth dilution", "system": "ATCC6633", "MIC": "0.03 mg/L"}
{"Structure (SMILES)": "O=C(O)c1ccc(-n2cc(/C=N/Nc3c(F)c(F)cc(F)c3F)c(-c3cccc(F)c3)n2)cc1", "system": "ATCC6623", "MIC": "12.5 mg/L"}
{"Structure (SMILES)": "CC1(C)S[C@@H]2[C@H](NC(=O)[C@H](N)c3ccccc3)C(=O)N2[C@H]1C(=O)O", "test": "broth dilution", "system": "BS01", "MIC": "0.13 mg/L"}
{"Structure (SMILES)": "COc1ccc(NCc2ccc(Oc3ccccn3)cc2)cc1", "MIC": "> 6.24 mg/L"}
{"Structure (SMILES)": "N#Cc1ccc(N/N=C/c2cn(-c3ccc(C(=O)O)cc3)nc2-c2ccc(F)cc2)cc1", "system": "ATCC6623", "MIC": "25 mg/L"}
{"Structure (SMILES)": "Clc1cccc(NCc2ccc(Oc3ccccn3)cc2)c1", "MIC": "1.8 mg/L"}
{"Structure (SMILES)": "Cc1cc(/C=C2\\Sc3ccccc3N2CCCN2CCC(C)CC2)c2ccccc2[n+]1C.[I-]", "test": "broth dilution", "system": "168", "MIC": "1 mg/L"}
